Measurements as given in ChEMBL document CHEMBL4665625, “New pyrido[3,4-g]quinazoline derivatives as CLK1 and DYRK1A inhibitors: synthesis, biological evaluation and binding mode analysis” (Eur J Med Chem, 2019).

Assays:
[1] = target: T1, Cyclin-dependent kinase 5/CDK5 activator 1 (Homo sapiens) (UniProt Q00535+Q15078); experiment: Inhibition of recombinant human CDK5/p25 expressed in bacteria assessed as residual activity at 10 uM using histone H1 as substrate in presence of [gamma-33P]ATP relative to control
T1 sequence (Q00535 whole entry): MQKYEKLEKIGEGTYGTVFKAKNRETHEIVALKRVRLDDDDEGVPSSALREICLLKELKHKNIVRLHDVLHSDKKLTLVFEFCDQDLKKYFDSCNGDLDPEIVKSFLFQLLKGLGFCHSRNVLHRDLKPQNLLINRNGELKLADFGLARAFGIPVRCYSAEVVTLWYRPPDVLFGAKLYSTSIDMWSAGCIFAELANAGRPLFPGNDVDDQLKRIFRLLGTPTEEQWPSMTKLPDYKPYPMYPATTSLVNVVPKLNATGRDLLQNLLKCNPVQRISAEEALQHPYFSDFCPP
T1 sequence (Q15078 99-307 partner limits assumed): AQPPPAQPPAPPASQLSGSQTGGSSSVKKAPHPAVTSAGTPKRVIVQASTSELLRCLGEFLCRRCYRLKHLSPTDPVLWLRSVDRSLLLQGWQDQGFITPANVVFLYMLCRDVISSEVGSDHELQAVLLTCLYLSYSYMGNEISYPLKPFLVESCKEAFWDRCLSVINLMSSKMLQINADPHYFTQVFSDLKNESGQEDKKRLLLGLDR
Procedure, shortened: (§1)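 Human recombinant CDK5/p25 (bacterially expressed) assayed with 0.8 μg/μl histone H1 as substrate and 15 μM [γ-33P]ATP. Residual activity versus DMSO controls, triplicate.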

[2] = target: T1, Cyclin-dependent kinase 5/CDK5 activator 1 (Homo sapiens); experiment: Inhibition of recombinant human CDK5/p25 expressed in bacteria assessed as residual activity at 1 uM using histone H1 as substrate in presence of [gamma-33P]ATP relative to control; procedure, shortened: as §1
[3] = target: Dual specificity protein kinase CLK1 (Mus musculus) (UniProt P22518); experiment: Inhibition of recombinant mouse CLK1 expressed in bacteria assessed as residual activity at 10 uM using GRSRSRSRSRSR as substrate in presence of [gamma-33P]ATP relative to control
Sequence of Dual specificity protein kinase CLK1 (Mus musculus) (P22518 whole entry, looked up, the tested form may be a part): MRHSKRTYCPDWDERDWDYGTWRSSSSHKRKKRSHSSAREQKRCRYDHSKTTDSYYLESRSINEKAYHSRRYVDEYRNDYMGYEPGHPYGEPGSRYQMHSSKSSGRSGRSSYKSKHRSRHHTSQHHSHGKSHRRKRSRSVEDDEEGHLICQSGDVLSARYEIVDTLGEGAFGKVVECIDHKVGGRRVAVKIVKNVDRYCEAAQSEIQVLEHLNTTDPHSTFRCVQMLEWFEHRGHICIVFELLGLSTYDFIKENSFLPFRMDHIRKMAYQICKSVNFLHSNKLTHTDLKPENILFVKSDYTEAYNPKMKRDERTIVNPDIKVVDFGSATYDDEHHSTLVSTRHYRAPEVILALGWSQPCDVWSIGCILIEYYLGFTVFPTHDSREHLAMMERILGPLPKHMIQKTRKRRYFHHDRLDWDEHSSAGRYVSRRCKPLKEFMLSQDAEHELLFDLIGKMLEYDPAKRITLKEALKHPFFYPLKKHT

[4] = target: Dual specificity protein kinase CLK1 (Mus musculus) (UniProt P22518); experiment: Inhibition of recombinant mouse CLK1 expressed in bacteria assessed as residual activity at 1 uM using GRSRSRSRSRSR as substrate in presence of [gamma-33P]ATP relative to control
[5] = target: Dual specificity tyrosine-phosphorylation-regulated kinase 1A (Rattus norvegicus) (UniProt Q63470); experiment: Inhibition of rat DYRK1A kinase domain (1 to 499 residues) expressed in bacteria assessed as residual activity at 10 uM using KKISGRLSPIMTEQ as substrate in presence of [gamma-33P]ATP relative to control
Procedure, shortened: (§2)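 Buffer: 10 mM MgCl2, 1 mM EGTA, 1 mM DTT, 25 mM Tris-HCl pH 7.5, 50 μg/ml heparin, 0.15 mg/ml BSA.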

[6] = target: Dual specificity tyrosine-phosphorylation-regulated kinase 1A (Rattus norvegicus) (UniProt Q63470); experiment: Inhibition of rat DYRK1A kinase domain (1 to 499 residues) expressed in bacteria assessed as residual activity at 1 uM using KKISGRLSPIMTEQ as substrate in presence of [gamma-33P]ATP relative to control; procedure, shortened: as §2
Sus scrofa domesticus [7] = organism: Sus scrofa domesticus; experiment: Inhibition of porcine brain CK1delta/epsilon assessed as residual activity at 10 uM using RRKHAAIGSpAYSITA as substrate in presence of [gamma-33P]ATP relative to control; assay type: tissue-based
Sus scrofa domesticus [8] = organism: Sus scrofa domesticus; experiment: Inhibition of porcine brain CK1delta/epsilon assessed as residual activity at 1 uM using RRKHAAIGSpAYSITA as substrate in presence of [gamma-33P]ATP relative to control; assay type: tissue-based
[9] = target: T2, Glycogen synthase kinase-3 (Sus scrofa) (UniProt B2LUN4+I6LNT8); experiment: Inhibition of porcine brain GSK-3alpha/beta assessed as residual activity at 10 uM using YRRAAVPPSPSLSRHSSPHQSpEDEEE as substrate in presence of [gamma-33P]ATP relative to control; assay type: tissue-based; details: Sus scrofa domesticus
[10] = target: T2, Glycogen synthase kinase-3 (Sus scrofa); experiment: Inhibition of porcine brain GSK-3alpha/beta assessed as residual activity at 1 uM using YRRAAVPPSPSLSRHSSPHQSpEDEEE as substrate in presence of [gamma-33P]ATP relative to control; assay type: tissue-based; details: Sus scrofa domesticus
Procedure, shortened: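 Affinity-purified porcine brain GSK-3α/β with 0.01 µg/µl GS-1 peptide (phosphoserine-primed) as substrate and 15 µM [γ-33P]ATP. Buffer was 25 mM Tris-HCl pH 7.5, 10 mM MgCl2, 1 mM EGTA, 1 mM DTT, 50 µg/ml heparin and 0.15 mg/ml BSA. Radioactive incorporation was compared with DMSO-dilution controls, in triplicate.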

[11] = target: Dual specificity protein kinase CLK1 (Mus musculus, UniProt P22518); experiment: Inhibition of recombinant mouse CLK1 expressed in bacteria using GRSRSRSRSRSR as substrate in presence of [gamma-33P]ATP
Sequence of Dual specificity protein kinase CLK1 (P22518 whole entry): as the sequence (P22518 whole entry, looked up, the tested form may be a part) above

[12] = Antiproliferative activity against hTERT-RPE1 cells assessed as cell viability at 2 uM after 48 hrs by CellTiter96 AQueous assay relative to control; assay type: cell-based, TERT-RPE1; details: human, read-out: Activity
Procedure, shortened: (§3)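 Cells grown in McCoy's 5a (HCT116), DMEM (SH-SY5Y, MDA-MB231, U-2 OS) or DMEM:F12 (hTERT-RPE1), each with 10% fetal calf serum, 2 mM L-glutamine, penicillin/streptomycin. Exposed to compound at 2 μM for 48 h; viability read by CellTiter96 AQueous per manufacturer, as % of DMSO-treated cells. Triplicate, mean ± SD; staurosporine as positive control.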

HCT-116 = experiment: Antiproliferative activity against human HCT116 cells assessed as cell viability at 2 uM after 48 hrs by CellTiter96 AQueous assay relative to control; assay type: functional; details: read-out: Activity; procedure, shortened: as §3
MDA-MB-231 = experiment: Antiproliferative activity against human MDA-MB-231 cells assessed as cell viability at 2 uM after 48 hrs by CellTiter96 AQueous assay relative to control; assay type: functional; details: read-out: Activity; procedure, shortened: as §3
SH-SY5Y = experiment: Antiproliferative activity against human SH-SY5Y cells assessed as cell viability at 2 uM after 48 hrs by CellTiter96 AQueous assay relative to control; assay type: functional; details: read-out: Activity; procedure, shortened: as §3
U2OS = experiment: Antiproliferative activity against human U2OS cells assessed as cell viability at 2 uM after 48 hrs by CellTiter96 AQueous assay relative to control; assay type: functional; details: read-out: Activity; procedure, shortened: as §3

Structure (SMILES)	Activity [1]	Activity [2]	Activity [3]	Activity [4]	Activity [5]	Activity [6]	Activity (Sus scrofa domesticus [7])	Activity (Sus scrofa domesticus [8])	Activity [9]	Activity [10]	IC50 [11]	viability at 48 h, 2 µM [12]	viability at 2 µM (HCT-116)	viability at 2 µM (MDA-MB-231)	viability at 2 µM (SH-SY5Y)	viability at 2 µM (U2OS)
CCN(CC)CCCNc1ncc2cc3cnccc3c([N+](=O)[O-])c2n1	50%	100%	4%	31%	23%	72%	59%	87%	24%	92%						
CCN(CC)CCNc1ncc2cc3cnccc3c([N+](=O)[O-])c2n1	79%	100%	8%	46%	47%	88%	78%	91%	26%	74%						
CN1CCN(CCCNc2ncc3cc4cnccc4c([N+](=O)[O-])c3n2)CC1	48%	100%	8%	22%	3%	54%	32%	92%	2%	59%	0.133 µM	25.8%	9.7%	11.7%	36%	2.5%
O=[N+]([O-])c1c2ccncc2cc2cnc(NCCN3CCCC3)nc12	83%	100%	7%	27%	29%	83%	73%	92%	33%	81%						
O=[N+]([O-])c1c2ccncc2cc2cnc(-c3ccccc3)nc12	62%	100%	17%	71%	38%	100%	57%	100%	100%	100%						
O=[N+]([O-])c1c2ccncc2cc2cnc(NCCN3CCOCC3)nc12	69%	100%	5%	36%	20%	73%	75%	93%	43%	88%						
CN[C@@H]1C[C@H]2O[C@@](C)([C@@H]1OC)n1c3ccccc3c3c4c(c5c6ccccc6n2c5c31)C(=O)NC4 [STAUROSPORINE]												9.1%	27%	3.9%	9.4%	0.4%
O=[N+]([O-])c1c2ccncc2cc2cnc(NCCCN3CCCCC3)nc12	53%	100%	7%	16%	6%	56%	34%	100%	24%	76%	0.125 µM					
Nc1ncc2cc3cnccc3c(N)c2n1												0.2%	1.3%	43.4%	0.9%	0.4%
CN(C)CCNc1ncc2cc3cnccc3c(N)c2n1	86%	96%	21%	51%	32%	60%	82%	78%	48%	58%						
Nc1c2ccncc2cc2cnc(NCCN3CCCCC3)nc12	76%	95%	11%	44%	16%	37%	52%	74%	24%	43%						
CN(C)CCNc1ncc2cc3cnccc3c([N+](=O)[O-])c2n1	52%	100%	5%	22%	17%	89%	36%	100%	21%	70%	0.062 µM	29.2%	13.3%	9.4%	42.7%	3.3%
O=[N+]([O-])c1c2ccncc2cc2cnc(NCCCN3CCCC3)nc12	50%	100%	5%	37%	6%	87%	37%	100%	24%	78%						
CCN(CC)CCNc1ncc2cc3cnccc3c(N)c2n1	40%	97%	3%	31%	6%	49%	60%	91%	34%	73%						
CNc1ncc2cc3cnccc3c([N+](=O)[O-])c2n1	38%	73%	2%	5%	13%	39%	45%	98%	51%	70%	0.018 µM	36%	22%	41%	52%	19.5%
CN(C)CCCNc1ncc2cc3cnccc3c([N+](=O)[O-])c2n1	64%	100%	3%	27%	31%	84%	59%	86%	24%	80%						
CN1CCN(CCNc2ncc3cc4cnccc4c([N+](=O)[O-])c3n2)CC1	77%	84%	0%	32%	6%	32%	38%	63%	22%	69%						
Nc1c2ccncc2cc2cnc(NCCCN3CCCCC3)nc12	62%	100%	4%	30%	4%	26%	48%	76%	30%	51%						
O=[N+]([O-])c1c2ccncc2cc2cnc(NCCN3CCCCC3)nc12	85%	96%	1%	42%	26%	52%	37%	81%	1%	39%						
Nc1c2ccncc2cc2cnc(NCCN3CCCC3)nc12	51%	100%	4%	33%	7%	54%	61%	90%	29%	62%						
Nc1c2ccncc2cc2cnc(-c3ccccc3)nc12	65%	92%	32%	68%	41%	80%	51%	62%	40%	85%						
